Experiment [1] concerns the target T1, Adrenergic receptor alpha-1 (Rattus norvegicus, UniProt P15823+P23944+P43140).
T1 sequence (P15823 whole entry): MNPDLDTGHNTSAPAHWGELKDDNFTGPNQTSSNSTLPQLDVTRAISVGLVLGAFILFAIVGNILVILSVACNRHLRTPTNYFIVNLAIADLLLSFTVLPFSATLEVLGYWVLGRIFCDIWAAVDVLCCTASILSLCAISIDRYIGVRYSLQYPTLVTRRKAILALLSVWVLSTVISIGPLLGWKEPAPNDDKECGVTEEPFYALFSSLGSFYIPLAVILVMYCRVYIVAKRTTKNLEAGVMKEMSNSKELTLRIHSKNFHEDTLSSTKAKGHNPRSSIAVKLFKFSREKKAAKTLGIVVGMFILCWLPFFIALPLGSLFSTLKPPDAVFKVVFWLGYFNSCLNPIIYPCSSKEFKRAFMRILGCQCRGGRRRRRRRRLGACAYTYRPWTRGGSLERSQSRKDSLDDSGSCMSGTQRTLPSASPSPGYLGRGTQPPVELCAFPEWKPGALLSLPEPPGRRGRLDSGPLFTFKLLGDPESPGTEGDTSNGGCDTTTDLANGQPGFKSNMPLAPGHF
T1 sequence (P23944 whole entry): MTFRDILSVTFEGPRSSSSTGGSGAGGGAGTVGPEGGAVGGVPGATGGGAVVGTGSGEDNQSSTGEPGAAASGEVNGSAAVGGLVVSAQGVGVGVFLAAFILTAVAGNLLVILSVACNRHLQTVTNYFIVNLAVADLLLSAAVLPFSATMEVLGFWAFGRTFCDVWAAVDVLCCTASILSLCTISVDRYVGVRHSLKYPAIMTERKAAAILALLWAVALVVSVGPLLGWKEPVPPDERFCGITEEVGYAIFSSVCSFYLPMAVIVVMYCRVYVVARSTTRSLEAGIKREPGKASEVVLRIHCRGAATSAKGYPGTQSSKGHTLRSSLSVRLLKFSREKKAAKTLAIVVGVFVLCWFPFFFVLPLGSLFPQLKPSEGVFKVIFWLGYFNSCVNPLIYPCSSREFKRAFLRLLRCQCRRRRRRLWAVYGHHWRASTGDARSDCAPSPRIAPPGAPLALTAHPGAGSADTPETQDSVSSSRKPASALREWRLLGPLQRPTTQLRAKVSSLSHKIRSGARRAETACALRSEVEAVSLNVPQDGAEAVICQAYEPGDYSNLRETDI
T1 sequence (P43140 whole entry): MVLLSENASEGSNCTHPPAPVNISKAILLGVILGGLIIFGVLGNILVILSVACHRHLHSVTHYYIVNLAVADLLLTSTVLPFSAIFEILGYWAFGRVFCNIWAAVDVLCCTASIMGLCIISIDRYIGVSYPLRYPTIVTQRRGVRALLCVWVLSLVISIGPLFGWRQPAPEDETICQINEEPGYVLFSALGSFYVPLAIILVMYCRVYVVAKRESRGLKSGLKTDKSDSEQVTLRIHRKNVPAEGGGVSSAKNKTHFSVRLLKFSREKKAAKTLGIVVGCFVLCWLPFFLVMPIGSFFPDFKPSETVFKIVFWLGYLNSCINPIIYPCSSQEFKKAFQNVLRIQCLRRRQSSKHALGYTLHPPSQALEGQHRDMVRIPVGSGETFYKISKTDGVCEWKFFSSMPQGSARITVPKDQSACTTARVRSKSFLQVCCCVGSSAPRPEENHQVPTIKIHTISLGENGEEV
Kind of experiment: Displacement of [3H]-prazosin from Alpha-1 adrenergic receptor of rat cortical membranes. Format: cell membranes, Membrane. A digest of the protocol:
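Triplicate competition binding against 0.2-0.25 nM [³H]prazosin in Tris buffer pH 7.4, 30 min at room temperature. Competitor range 0.1-200 nM. Nonspecific binding defined with 10 µM phentolamine. Reaction stopped by GF/B filtration with two cold Tris washes. Membrane protein 300-400 µg per assay. Ki calculated from the data; mean ± SEM of 3-6 experiments.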

Experiment [2] is described as follows: Selectivity ratio for binding affinity towards alpha2 and alpha-1 adrenoceptors. A digest of the protocol:
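Ratio of α2 Ki ([³H]clonidine binding) to α1 Ki ([³H]prazosin binding), both measured in rat cortical membrane competition assays.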

By Ki is commonly meant a measure of affinity in units of concentration, obtained from inhibition or displacement. A high value points to a looser hold on the target. In experiment [1], `COc1ccccc1N1CCN(C[C@H]2CN=C3c4ccccc4NC(=O)N32)CC1` displayed a Ki of 0.13 nM. Besides, the Ratio in experiment [2] came out at 1410.
On the same counts, the results for `COc1ccccc1N1CCN(C[C@@H]2CN=C3c4ccccc4N=C(SC)N32)CC1` are 144 nM and 62.5.
On the same counts, the results for `COc1ccccc1N1CCN(C[C@H]2CN=C3c4ccccc4N=C(SC)N32)CC1` are 1 nM and 3500.
On the same counts, the results for `COc1ccccc1N1CCN(C[C@@H]2CN=C3c4ccccc4NC(=O)N32)CC1` are 26 nM and more than 384.
For the molecule `COc1ccccc1N1CCN(Cc2cn3c(O)nc4ccccc4c3n2)CC1`, in experiment [2], the Ratio is 1030.
On to `COc1ccccc1N1CCN(CC2CN3C(=O)Nc4ccccc4C3=N2)CC1` (stereo not given), for which the Ki in experiment [1] worked out at 0.93 nM. Besides, the Ratio in experiment [2] stood at 247.
Consider `COc1ccccc1N1CCN(Cc2cnc3c4ccccc4nc(O)n23)CC1`, for which, in experiment [2], the Ratio worked out at 1550.
The same measure, in the same setting: as for `Oc1nc2ccccc2c2ncc(CN3CCN(c4ccccc4Cl)CC3)n12`, the figure is 382.
On to `COc1ccccc1N1CCN(CC2CN=C3c4ccccc4N=C(SC)N32)CC1` (stereo not given), for which the Ki in experiment [1] was 0.9 nM. For the same molecule, the Ratio in experiment [2] was 1080.

Values taken from ChEMBL document CHEMBL1131058, “Studies on quinazolines and 1,2,4-benzothiadiazine 1,1-dioxides. 8.1, 2 synthesis and pharmacological evaluation of tricyclic fused quinazolines and 1,2,4-benzothiadiazine 1,1-dioxides as potential alpha1-adrenoceptor antagonists” (J Med Chem, 1998).
